Source: ChEMBL document CHEMBL1155286, “Second generation of 2H-benzimidazole 1,3-dioxide derivatives as anti-trypanosomatid agents: synthesis, biological evaluation, and mode of action studies” (Eur J Med Chem, 2009)
Activity calls are given as the source filed them. No cut-off for these calls is given here.

Tested on: Leishmania braziliensis
Experiment: Inhibition of Mitochondrial dehydrogenase in Leishmania braziliensis MHOM/BR/00/LTB300 at 20 uM after 30 to 240 mins by MTT dye reduction assay in relative to control
Conditions: not given

SMILES	Activity
Cc1ccc2c(c1)=[N+]([O-])C(C)(C)[N+]=2[O-]	inactive
CCCCCCCCCCCCCCCCOP(=O)([O-])OCC[N+](C)(C)C [MILTEFOSINE]	Active
[O-][N+]1=c2ccc(Br)cc2=[N+]([O-])C12CCCC2	Active

Tested on: Trypanosoma cruzi
Experiment: Antitrypanosomal activity against Trypanosoma cruzi CL Brener trypomastigotes infected in Vero cells assessed as parasite lysis at 10 uM after 3 hrs relative to untreated control
Type: functional
Conditions: not given
Outline: (§1)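 Cell-culture trypomastigotes released from infected Vero cells (37 °C, 5% CO2, 5–7 days), collected by centrifugation and allowed 4 h at 37 °C to swim off. Supernatant parasites exposed to 10.0–50.0 μM for 2–26 h; lysis counted in a Neubauer chamber relative to untreated parasites; three independent experiments.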

SMILES	Activity
[O-][N+]1=c2ccc(Br)cc2=[N+]([O-])C12CCCC2	35%

Tested on: Trypanosoma cruzi
Experiment: Antitrypanosomal activity against Trypanosoma cruzi Tulahuen 2 epimastigotes assessed as inhibition of parasite growth after 5 days
Type: functional
Conditions: Trypanosoma cruzi, Tulahuen 2, 120 h; read-out: ID50 (the source's name)
Outline: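 Stationary-phase (10-day) Tulahuen 2 epimastigotes inoculated at 1×10^6 cells/mL in BHI-Tryptose + 5% FBS, 28 °C, drug added from DMSO stock (final DMSO ≤0.4%; control 0.4% DMSO). Growth followed as A600; inhibition from day-5 vs day-0 absorbance relative to control. ID50 = concentration reducing absorbance ratio to 50%; three independent experiments.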

SMILES	IC50
Cc1ccc2c(c1)=[N+]([O-])C(C)(C)[N+]=2[O-]	5.1 µM
[O-][N+]1=c2ccc(Br)cc2=[N+]([O-])C12CCCC2	16.3 µM

Tested on: Trypanosoma cruzi
Experiment: Antitrypanosomal activity against Trypanosoma cruzi CL Brener epimastigotes assessed as parasitic cytotoxicity at 25 uM after 5 days by MTT assay
Type: functional
Conditions: not given
Outline: (§2)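 Single 25 μM dose for 5 days on exponential-phase epimastigotes in BHI-Tryptose + 5% FBS, 24-well plates; MTT 0.4 mg/mL, 3 h at 37 °C after PBS wash, formazan in DMSO, OD595. PCyt = [[…] (ODd − ODdm)/(ODc − ODcm)] × 100 with medium-only blanks, compound-in-medium blanks and growth controls; three independent experiments.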

SMILES	Activity
Cc1ccc2c(c1)=[N+]([O-])C(C)(C)[N+]=2[O-]	61.4%
[O-][N+]1=c2ccc(Br)cc2=[N+]([O-])C12CCCC2	91.5%

Tested on: J774
Experiment: Cytotoxicity against mouse J774 cells at 100 uM relative to 5-((hydroxyimino)methyl)-2,2-dimethyl-2H-benzo[d]imidazole 1,3-dioxide
Type: cell-based
Conditions: j774, 100 µM

SMILES	Activity
[O-][N+]1=c2ccc(Br)cc2=[N+]([O-])C12CCCC2	0.82%

Tested on: Trypanosoma cruzi
Experiment: Antitrypanosomal activity against Trypanosoma cruzi CL Brener trypomastigotes infected in Vero cells assessed as parasite lysis at 10 uM after 22 hrs relative to untreated control
Type: functional
Conditions: not given
Outline: as §1

SMILES	Activity
[O-][N+]1=c2ccc(Br)cc2=[N+]([O-])C12CCCC2	16%

Tested on: Trypanosoma cruzi
Experiment: Antitrypanosomal activity against Trypanosoma cruzi Colombiana assessed as parasitic cytotoxicity at 25 uM after 5 days by MTT assay
Type: functional
Conditions: not given
Outline: as §2

SMILES	Activity
Cc1ccc2c(c1)=[N+]([O-])C(C)(C)[N+]=2[O-]	35.1%
[O-][N+]1=c2ccc(Br)cc2=[N+]([O-])C12CCCC2	83.8%

Tested on: Trypanosoma cruzi
Experiment: Decrease of glucose uptake in Trypanosoma cruzi Y epimastigotes after 4 hrs relative to control
Type: functional, organism-based
Conditions: not given
Outline: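 Y-strain epimastigotes (80×10^6/mL) washed and resuspended in PBS with 1 mM glucose, exposed 4 h to 20 μM compound from DMSO. Parasite-free supernatant refluxed 1 h with Benedict's reagent; remaining glucose quantified at 700 nm against a calibration curve.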

SMILES	Activity
Cc1ccc2c(c1)=[N+]([O-])C(C)(C)[N+]=2[O-]	inactive
[O-][N+]1=c2ccc(Br)cc2=[N+]([O-])C12CCCC2	Active

Tested on: Trypanosoma cruzi
Experiment: Antitrypanosomal activity against Trypanosoma cruzi CL Brener trypomastigotes infected in Vero cells assessed as parasite lysis at 10 uM after 26 hrs relative to untreated control
Type: functional
Conditions: not given
Outline: as §1

SMILES	Activity
[O-][N+]1=c2ccc(Br)cc2=[N+]([O-])C12CCCC2	16%

Tested on: not listed separately
Experiment: Selective index, ratio of ID50 for mouse J774 cells to ID50 for Leishmania braziliensis LTB300
Conditions: not given

SMILES	Ratio
CCCCCCCCCCCCCCCCOP(=O)([O-])OCC[N+](C)(C)C [MILTEFOSINE]	15.1
[O-][N+]1=c2ccc(Br)cc2=[N+]([O-])C12CCCC2	3.7

Tested on: Trypanosoma cruzi
Experiment: Antitrypanosomal activity against Trypanosoma cruzi Y epimastigotes after 5 days by MTT assay
Type: functional
Conditions: 120 h, read-out: ID50
Outline: (§3)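 Epimastigotes (T. cruzi strains, BHI-Tryptose + 5% FBS, 28 °C) or L. braziliensis LTB300 promastigotes (axenic RPMI + 5% FBS, 28 °C) from exponential culture in 24-well plates; compounds from DMSO stock added for 5 days. Washed in PBS, 0.4 mg/mL MTT at 37 °C for 3 h, formazan dissolved in DMSO, OD595 read. Triplicate per concentration, six growth controls; 1.0–50.0 μM dose-response, ID50 = concentration reducing absorbance ratio to 50%; three independent experiments.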

SMILES	IC50
Cc1ccc2c(c1)=[N+]([O-])C(C)(C)[N+]=2[O-]	3.3 µM
[O-][N+]1=c2ccc(Br)cc2=[N+]([O-])C12CCCC2	3.5 µM

Tested on: not listed separately
Experiment: Selective index, ratio of ID50 for mouse J774 cells to ID50 for Trypanosoma cruzi Tulahuen 2
Conditions: not given

SMILES	Ratio
[O-][N+]1=c2ccc(Br)cc2=[N+]([O-])C12CCCC2	6.1

Tested on: Trypanosoma cruzi
Experiment: Reduction of end products excretion levels in Trypanosoma cruzi Y epimastigotes after 2 days by [1H]NMR method
Type: functional, organism-based
Conditions: not given
Outline: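 Y-strain epimastigotes treated 2 days with 5 μM compound; culture centrifuged 1500 g, 10 min, 4 °C, parasite-free supernatant stored at −20 °C. Supernatant plus DMF internal standard and D2O run by 1H NMR with water suppression; metabolite peaks confirmed by spiking and standards, compared to untreated and parasite-free medium.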

SMILES	Activity
Cc1ccc2c(c1)=[N+]([O-])C(C)(C)[N+]=2[O-]	Active
[O-][N+]1=c2ccc(Br)cc2=[N+]([O-])C12CCCC2	Active

Tested on: Trypanosoma cruzi
Experiment: Antitrypanosomal activity against Trypanosoma cruzi CL Brener trypomastigotes infected in Vero cells assessed as parasite lysis at 10 uM after 2 hrs relative to untreated control
Type: functional
Conditions: not given
Outline: as §1

SMILES	Activity
[O-][N+]1=c2ccc(Br)cc2=[N+]([O-])C12CCCC2	0%

Tested on: Trypanosoma cruzi
Experiment: Inhibition of Mitochondrial dehydrogenase in Trypanosoma cruzi Y epimastigotes at 20 uM after 30 to 240 mins by MTT dye reduction assay in relative to control
Conditions: not given
Outline: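 Y-strain epimastigotes, 10^6 per well in 500 µL, 20 μM compound, 28 °C for 30–240 min with time-matched untreated controls. MTT (50 µL of 5 mg/mL) added for 4 h more, stopped with acidic isopropanol, A570 read; activity expressed as % of untreated parasites.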

SMILES	Activity
Cc1ccc2c(c1)=[N+]([O-])C(C)(C)[N+]=2[O-]	inactive
[O-][N+]1=c2ccc(Br)cc2=[N+]([O-])C12CCCC2	inactive

Tested on: not listed separately
Experiment: Cytotoxicity against mouse J774 cells
Type: cell-based
Conditions: read-out: ID50 (the source's name)

SMILES	CC50
CCCCCCCCCCCCCCCCOP(=O)([O-])OCC[N+](C)(C)C [MILTEFOSINE]	136 µM
[O-][N+]1=c2ccc(Br)cc2=[N+]([O-])C12CCCC2	100 µM

Tested on: Leishmania braziliensis
Experiment: Antiparasitic activity against Leishmania braziliensis MHOM/BR/00/LTB300 after 5 days by MTT assay
Type: functional
Conditions: MHOM/BR/00/LTB300, 120 h, read-out: ID50
Outline: as §3

SMILES	IC50
Cc1ccc2c(c1)=[N+]([O-])C(C)(C)[N+]=2[O-]	30.4 µM
CCCCCCCCCCCCCCCCOP(=O)([O-])OCC[N+](C)(C)C [MILTEFOSINE]	9 µM
[O-][N+]1=c2ccc(Br)cc2=[N+]([O-])C12CCCC2	26.7 µM
